# Results published in PMC6682041 (ACS Omega, 2019).
# What was measured:
# horse serum BChE [1] = target: T1, horse serum BChE (Equus caballus, UniProt P81908); test: Cholinesterase enzyme inhibition assay; assay type: biochemical
# electric eel AChE [2] = target: T2, electric eel AChE (Electrophorus electricus, UniProt O42275); test: Enzyme kinetics of AChE inhibition; assay type: biochemical; settings: for AChE inhibition type: determined by the Lineweaver–Burk plot
# In short: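 Electric eel AChE (0.36 U/mL solution) was preincubated 15 min at RT with the test compound (0.5–10 µM, from 10% DMSO) in sodium phosphate buffer pH 8.0. DTNB and acetylthiocholine (0.1, 0.3, 0.6 […]) were then added, with 10 min at RT and A412 read. Run in triplicate. Inhibition type came from Lineweaver–Burk plots and Ki from Dixon plots.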
# electric eel AChE [3] = target: T2, electric eel AChE; test: Cholinesterase enzyme inhibition assay; assay type: biochemical
# In short: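 Electric eel AChE, added as a 0.36 U/mL solution, was preincubated 15 min at room temperature in sodium phosphate buffer (pH 8.0) with test compound dissolved in 10% DMSO. DTNB and […] substrate were then added, with a further 10 min at room temperature. Absorbance was read at 412 nm, in triplicate. % inhibition = (1 − T/C) × 100; IC50 from the log dose–inhibition curve.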
# Aβ25–35 = Aβ25–35 (Homo sapiens, UniProt P05067); test: Self-induced Aβ25–35 aggregation inhibition assay; assay type: biochemical; settings: read-out: inhibition of self-induced Aβ25–35 aggregation
# In short: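 Aβ25–35 was lyophilized from HFIP, taken to a 0.4 mM stock in 65% acetonitrile and diluted 2-fold in 69 mM phosphate pH 7.0. Test compound (0.2, 2, 20 µM) or reference inhibitor (10 µM) was added, then 24 h at 4 °C. ThT (25 µM, glycine–NaOH pH 8.5) was added, with 5 min before reading ex 446/em 490 nm. %inhibition = 100 − (Fi/Fc × 100); mean ± SD, n=3.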
# horse serum BChE [4] = target: T1, horse serum BChE; test: Enzyme kinetics of BChE inhibition; assay type: biochemical; settings: for BChE inhibition type: determined by the Lineweaver–Burk plot
# In short: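 Horse serum BChE (0.36 U/mL solution) was preincubated 15 min at RT with the test compound (1.25–10 µM, from 10% DMSO) in sodium phosphate buffer pH 8.0. Reaction started with DTNB plus butyrylthiocholine (0.1, 0.3, 0.6 […]), then 10 min at RT and A412 read. Run in triplicate. Lineweaver–Burk plots gave the inhibition mode; Dixon plots gave Ki.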
# human recombinant GSK-3β = human recombinant GSK-3β (Homo sapiens, UniProt P49841); test: biochemical
# [5] = target: T3, human recombinant β-secretase (BACE1) (Homo sapiens, UniProt P56817); test: Enzyme kinetics of BACE1 inhibition; assay type: biochemical; settings: for BACE1 inhibition type: determined by the Lineweaver–Burk plot
# In short: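 FRET kit using human recombinant β-secretase (1.0 U/mL solution) in assay buffer pH 4.5. The test compound (0.625–5 µM) was mixed with substrate at 250, 375 or 750 nM and incubated 60 min at RT in the dark. Fluorescence was read at ex 545/em 585 nm, and inhibition taken from the 0 to 60 min change versus control. Lineweaver–Burk plots gave the mechanism; Dixon plots gave Ki.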
# [6] = target: T3, human recombinant β-secretase (BACE1); test: BACE1 enzyme inhibition assay; assay type: biochemical
# T3 sequence (P56817 46-501): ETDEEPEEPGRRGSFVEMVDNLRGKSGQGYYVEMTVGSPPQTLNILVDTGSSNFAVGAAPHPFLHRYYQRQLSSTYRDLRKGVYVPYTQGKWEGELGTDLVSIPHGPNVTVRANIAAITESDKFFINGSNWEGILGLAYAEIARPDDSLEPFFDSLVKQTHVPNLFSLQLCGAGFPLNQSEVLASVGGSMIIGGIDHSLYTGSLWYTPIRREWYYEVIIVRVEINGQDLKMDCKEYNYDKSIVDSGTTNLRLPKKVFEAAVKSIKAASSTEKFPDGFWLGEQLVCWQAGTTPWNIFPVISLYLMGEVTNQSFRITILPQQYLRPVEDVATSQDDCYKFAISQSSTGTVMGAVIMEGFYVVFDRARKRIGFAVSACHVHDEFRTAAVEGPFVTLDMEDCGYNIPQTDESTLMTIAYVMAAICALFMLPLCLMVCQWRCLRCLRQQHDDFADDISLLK
# T1 sequence (P81908 whole entry): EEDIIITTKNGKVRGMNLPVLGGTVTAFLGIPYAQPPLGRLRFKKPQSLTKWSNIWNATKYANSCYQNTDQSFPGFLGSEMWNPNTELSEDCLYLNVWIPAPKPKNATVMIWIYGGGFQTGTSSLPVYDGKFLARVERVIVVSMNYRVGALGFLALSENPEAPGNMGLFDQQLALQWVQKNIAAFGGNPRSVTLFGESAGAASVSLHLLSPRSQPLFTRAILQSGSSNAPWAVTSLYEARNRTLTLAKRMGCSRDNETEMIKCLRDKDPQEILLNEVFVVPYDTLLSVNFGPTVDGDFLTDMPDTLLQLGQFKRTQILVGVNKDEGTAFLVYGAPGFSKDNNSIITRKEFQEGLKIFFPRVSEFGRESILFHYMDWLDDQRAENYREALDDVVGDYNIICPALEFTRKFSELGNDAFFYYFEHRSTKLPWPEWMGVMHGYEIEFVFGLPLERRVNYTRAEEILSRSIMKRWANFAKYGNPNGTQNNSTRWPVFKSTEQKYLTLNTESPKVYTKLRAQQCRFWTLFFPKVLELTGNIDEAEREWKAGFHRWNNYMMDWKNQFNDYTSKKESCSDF
# human recombinant GSK-3β, sequence (P49841 whole entry): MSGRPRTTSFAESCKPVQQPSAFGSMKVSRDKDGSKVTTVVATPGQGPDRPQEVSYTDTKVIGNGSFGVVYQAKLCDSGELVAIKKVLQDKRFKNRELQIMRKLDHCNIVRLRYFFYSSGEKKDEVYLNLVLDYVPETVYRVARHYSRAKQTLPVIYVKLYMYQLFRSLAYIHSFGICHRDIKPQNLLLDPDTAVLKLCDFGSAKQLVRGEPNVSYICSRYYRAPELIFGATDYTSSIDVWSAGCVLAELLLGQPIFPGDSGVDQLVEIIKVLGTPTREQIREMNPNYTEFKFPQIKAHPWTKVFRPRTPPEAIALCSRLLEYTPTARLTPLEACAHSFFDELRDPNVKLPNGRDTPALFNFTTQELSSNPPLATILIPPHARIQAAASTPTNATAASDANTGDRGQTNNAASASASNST
# T2 sequence (O42275 24-633): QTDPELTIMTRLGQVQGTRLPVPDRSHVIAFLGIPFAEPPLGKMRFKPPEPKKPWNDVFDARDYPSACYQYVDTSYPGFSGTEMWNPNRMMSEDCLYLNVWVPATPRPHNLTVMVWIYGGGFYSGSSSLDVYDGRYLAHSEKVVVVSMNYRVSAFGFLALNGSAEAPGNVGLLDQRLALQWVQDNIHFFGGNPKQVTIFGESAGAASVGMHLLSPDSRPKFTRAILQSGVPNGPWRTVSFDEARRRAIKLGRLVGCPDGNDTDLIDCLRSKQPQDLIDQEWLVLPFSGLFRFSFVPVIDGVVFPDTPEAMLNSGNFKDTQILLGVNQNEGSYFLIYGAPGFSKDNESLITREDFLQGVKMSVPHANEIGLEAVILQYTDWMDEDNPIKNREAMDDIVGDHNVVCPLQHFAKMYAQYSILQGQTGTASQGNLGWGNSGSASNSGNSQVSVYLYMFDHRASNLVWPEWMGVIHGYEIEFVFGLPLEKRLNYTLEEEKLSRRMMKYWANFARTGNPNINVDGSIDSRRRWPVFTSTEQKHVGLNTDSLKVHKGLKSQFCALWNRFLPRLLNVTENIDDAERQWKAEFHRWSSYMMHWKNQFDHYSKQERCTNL
Compound,IC50 (horse serum BChE [1]),Ki (electric eel AChE [2]),AChE inhibition type (electric eel AChE [2]),IC50 (electric eel AChE [3]),inhibition at 20 µM (Aβ25–35),Ki (horse serum BChE [4]),BChE inhibition type (horse serum BChE [4]),IC50 (human recombinant GSK-3β),Ki [5],BACE1 inhibition type [5],IC50 [6],inhibition at 10 µM (Aβ25–35)
"OCc1c(Br)c(O)c(O)c(Br)c1Br [Compound 1, 2,3,6-tribromo-4,5-dihydroxybenzyl alcohol]",8.95 ± 2.18 µM,0.58 µM,mixed,7.31 ± 0.25 µM,66.8%,1.15 µM,competitive,229 ± 12.1 µM,3.1 µM,noncompetitive,5.16 ± 0.6 µM,–
"COc1cc(/C=C/C(=O)CC(=O)/C=C/c2ccc(O)c(OC)c2)ccc1O [curcumin, reference compound]",–,–,–,–,–,–,–,–,–,–,–,52.4%
"COc1ccc2cc3[n+](cc2c1OC)CCc1cc2c(cc1-3)OCO2 [berberine, reference compound]",–,–,–,1.17 ± 0.09 µM,–,–,–,–,–,–,–,–
"COCc1c(Br)c(O)c(O)c(Br)c1Br [Compound 2, 2,3,6-tribromo-4,5-dihydroxybenzyl methyl ether]",14.4 ± 0.27 µM,0.71 µM,mixed,9.61 ± 0.35 µM,56.7%,0.51 µM,competitive,140 ± 15.1 µM,0.7 µM,noncompetitive,4.79 ± 0.82 µM,–
"Oc1c(O)c(Br)c(COCc2c(Br)c(O)c(O)c(Br)c2Br)c(Br)c1Br [Compound 3, bis-(2,3,6-tribromo-4,5-dihydroxybenzyl) ether]",4.03 ± 0.15 µM,0.64 µM,mixed,2.66 ± 0.24 µM,58.5%,0.37 µM,competitive,56.5 ± 2.48 µM,1.24 µM,competitive,2.32 ± 0.1 µM,–
"O=c1cc(-c2ccc(O)c(O)c2)oc2cc(O)cc(O)c12 [luteolin, reference compound]",–,–,–,–,–,–,–,5.42 ± 0.19 µM,–,–,–,–
